# Measured values taken from ChEMBL document CHEMBL3352630, “Sequestered fulvinol-related polyacetylenes in Peltodoris atromaculata” (J Nat Prod, 2014).
# Experiments:
# [1] = Growth inhibition of human U373 cells after 72 hrs by MTT assay; format: functional, cell-based, U-373MG ATCC; details: U373 MG
# In short: (§1)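 Human cancer cells (carcinoma: A549, MCF-7, PC-3; glioma: Hs683, U373; melanoma: SK-MEL-28) were cultured with the test compound for 72 h. Growth was read by MTT colorimetric assay, and the IC50 for in vitro growth inhibition is given in μM. Etoposide was run alongside as the reference agent.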
# SK-MEL-28 = assay: Growth inhibition of human SK-MEL-28 cells after 72 hrs by MTT assay; format: functional, cell-based; details: SK-MEL-28, 72 h; in short: as §1
# [2] = Growth inhibition of human Hs683 cells after 72 hrs by MTT assay; format: functional, cell-based; details: Hs 683, 72 h; in short: as §1
# [3] = Growth inhibition of human PC3 cells after 72 hrs by MTT assay; format: functional, cell-based; details: PC-3, 72 h; in short: as §1
# A549 = assay: Growth inhibition of human A549 cells after 72 hrs by MTT assay; format: functional, cell-based; details: A549, 72 h; in short: as §1
# MCF7 = assay: Growth inhibition of human MCF7 cells after 72 hrs by MTT assay; format: functional, cell-based; details: MCF7, 72 h; in short: as §1
SMILES,IC50 [1] [µM],IC50 (SK-MEL-28) [µM],IC50 [2] [µM],IC50 [3] [µM],IC50 (A549) [µM],IC50 (MCF7) [µM]
COc1cc([C@@H]2c3cc4c(cc3[C@@H](O[C@@H]3O[C@@H]5CO[C@@H](C)O[C@H]5[C@H](O)[C@H]3O)[C@H]3COC(=O)[C@H]23)OCO4)cc(OC)c1O [ETOPOSIDE],7,1,1,2,0.1,17
C#C[C@@H](O)/C=C/CCCCCCCCCCCCC/C=C\CCCC/C=C\CCCC/C=C\C/C=C\CCCCCC(O)/C=C/[C@H](O)C#C (some centres undefined),15,3,23,32,31,15
C#CC(=O)/C=C/CCCCCCCCC/C=C\CCCC/C=C\CCCC/C=C\CCCCCCCCCCCCC/C=C/C(=O)C#C,> 100,> 100,> 100,86,37,82
C#C[C@@H](O)/C=C/CCCCCCCCC/C=C\CCCC/C=C\CCCC/C=C\CCCCCCCCCCCCC/C=C/[C@H](O)C#C,19,11,36,18,28,23
